A selection: hits, their analogues and other compounds. The true share with any hit is near 3.3%.
TDP2 inh = TDP2 (human) inhibition, absorbance primary screen; O95551; recombinant TDP2, T5PNP hydrolysis, p-nitrophenol absorbance 415 nm; inhibition, % at 12.8 µM; 370,000 compounds, 0.34% hits;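 active means inhibition above the mean of all tested compounds plus 3 SD, set per campaign, cut at about 25% in these data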
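Material: recombinant human TDP2; quantity: TDP2 enzyme at 120 nM final; medium: Tris-HCl pH 7.5 with MgCl2; compound: single concentration, 12.8 µM nominal, with 1% DMSO; incubation: 2 h enzyme incubation at 37 °C; signal: epi absorbance; measure: percent inhibition; benchmarks: high control without enzyme, low control DMSO plus TDP2; repeats: singlicate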
SIAE primary = blocks human sialic acid acetylesterase; Q9HAT2; AID 1053197; inhibition, % at 9.66 µM; SIAE FP-Rh probe binding, fluorescence polarization; 370,000 compounds, 0.69% hits;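 active means inhibition above a cutoff: mean of compounds within the control limits plus 3 SD of those, cut at about 17% in these data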
Target sequence (Q9HAT2 whole entry, looked up): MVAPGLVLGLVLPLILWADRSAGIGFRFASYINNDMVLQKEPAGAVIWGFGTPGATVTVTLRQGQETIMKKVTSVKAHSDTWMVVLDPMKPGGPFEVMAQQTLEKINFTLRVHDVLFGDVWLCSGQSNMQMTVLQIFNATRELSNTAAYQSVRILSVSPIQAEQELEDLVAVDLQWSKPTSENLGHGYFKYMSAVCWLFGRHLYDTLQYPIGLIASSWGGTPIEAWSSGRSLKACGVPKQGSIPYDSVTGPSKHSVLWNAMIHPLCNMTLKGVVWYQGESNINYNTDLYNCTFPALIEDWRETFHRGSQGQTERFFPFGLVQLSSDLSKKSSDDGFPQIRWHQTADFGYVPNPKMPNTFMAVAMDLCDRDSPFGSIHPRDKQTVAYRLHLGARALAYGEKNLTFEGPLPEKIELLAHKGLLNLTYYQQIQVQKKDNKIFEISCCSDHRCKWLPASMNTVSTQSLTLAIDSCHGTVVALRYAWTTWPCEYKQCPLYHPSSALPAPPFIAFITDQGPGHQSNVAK
UHRF1 binding = human UHRF1 methylated DNA binding inhibitors. Q96T88. UHRF1 binding to methylated oligo, TR-FRET. inhibition, % at 4.4 µM. 370,000 compounds, 0.75% hits. AID 687016; in the data active means inhibition above about 21%;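 further: UHRF1 SRA domain binding a hemimethylated CpG hairpin DNA probe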
LEDGF integ inh = blocks HIV-1 LEDGF/p75-dependent DNA integration; TR-FRET IN-LEDGF/p75 DNA integration, Eu/Cy5; inhibition, % at 3.7 µM; 370,000 compounds, 0.64% hits;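 active means inhibition above the screen-wide mean plus 3 SD, cut at about 13% in these data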;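 further: signal is the Cy5 over europium emission ratio at 671 and 618 nm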
MBD2 inh = blocks human MBD2 binding to methylated DNA; Q9UBB5; TR-FRET, MBD2 binding to methylated oligonucleotide; inhibition, % at 4.4 µM; 370,000 compounds, 0.31% hits; in the data active means inhibition above about 13%
PRMT1 inh = blocks human protein arginine methyltransferase 1 | Q99873 | recombinant PRMT1, activity-based probe fluorescence polarization | inhibition, % at 2.79 µM | 370,000 compounds, 1.3% hits;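 active means inhibition above about 21% made by adding two undisclosed values, limit read from the data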
PRMT1 confirm = confirmation of human PRMT1 inhibitors; shares compounds with PRMT1 inh; recombinant His-PRMT1, activity-based probe fluorescence polarization; inhibition, % at 2.79 µM; 3,300 compounds, 42% hits;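 active means mean inhibition across replicates above the hit cutoff derived for the earlier primary screen, cut at about 22% in these data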
Of the large screens only hits and unclear results are named; the others gave an inactive call (follow-up assays come after a bar, where shown).

C=CCNC(=O)C(=O)NCC(c1ccc2c(c1)OCO2)N1CCOCC1 (stereo not given)	none
CCOC(=O)c1ccc(NC(=O)CSc2nnc(-c3cc(-c4ccccc4)n[nH]3)n2N)cc1	none
Cc1nn(-c2ccccc2)c(C)c1/C=N/NC(=O)c1[nH][nH]c(=O)c1C	none
CCCCOc1[nH]c2nc(-c3ccco3)n(Cc3ccco3)c(=N)c2c1C#N	LEDGF integ inh 19, PRMT1 inh 35 | PRMT1 confirm 32
C[C@H](O)[C@@H]1CN2CCc3c([nH]c4c(-c5ccccc5)cccc34)[C@@H]2C[C@@H]1N(C)CC1CCCCC1	none
CCOC(=O)c1ccoc1CSCc1ccc(C(=O)OC)o1	PRMT1 inh 39 | PRMT1 confirm 45
COc1cc(OC)c(OC)cc1/C=N/Nc1nc2ccccc2[nH]1	none
O=C(NCCN1C(=O)C2C3C=CC(C3)C2C1=O)c1cc(Cl)cc(Cl)c1 (stereo not given)	none
Fc1ccc(C2CC(c3ccco3)=NN2c2ccccc2)cc1 (stereo not given)	none
C=CCn1c(SCC(=O)Nc2ccc(Br)cc2)nc(O)c(CC)c1=O	PRMT1 inh 53 | PRMT1 confirm inactive
Cc1ccccc1CC(=O)N1CCC(n2nnc3ncccc32)CC1	none
CSc1ccc(-c2cnc(N3CCC(C(N)=O)CC3)s2)cc1	none
O=C(NC(=S)Nc1ccc2[nH]c(=O)[nH]c2c1)c1ccccc1F	none
CCCC/C=C1/[C@H](c2ccccc2)N(C)C2=N[C@@H](c3ccccc3)CC(=O)N21	none
O=C1CC(Sc2nnc(-c3ccccc3)o2)C(=O)N1c1ccccc1 (stereo not given)	PRMT1 inh 68 | PRMT1 confirm 60
CCOc1ccc(Cl)cc1-c1cc(C(=O)NCc2ccccc2)[nH]n1	none
CCc1sc(C(C2C(=O)CC(C)(C)CC2=O)C2C(=O)CC(C)(C)CC2=O)cc1[N+](=O)[O-]	PRMT1 inh 48 | PRMT1 confirm 50
O=C(NCCO)c1cccc2c1C(=O)c1ccccc1-2	none
C=CCN1C(=O)[C@H](CC(=O)NCc2ccc(C)o2)[C@@]2(C(=O)OCC)CCCC=C12	none
O=Cc1cc2ccccc2nc1SCc1ccc(Cl)c(Cl)c1	none
CCCCCCC(=O)N(O)C1CC(=O)N(c2ccc(F)cc2)C1=O (stereo not given)	PRMT1 inh 70 | PRMT1 confirm 97
CCOC(=O)c1ccc(N/C=C\C(=O)c2cccc(OC)c2)cc1	none
CC(C)(C)C(=O)NCC12C=CC(O1)C1C(=O)N(c3ccccc3)C(=O)C12 (stereo not given)	PRMT1 inh 81 | PRMT1 confirm 56
CCCCN1CN2Cc3ccc(C)cc3C2CS1(=O)=O (stereo not given)	none
COc1ccc(N2C(=O)CC(N3CCC(O)(c4ccc(Br)cc4)CC3)C2=O)cc1 (stereo not given)	PRMT1 inh 50 | PRMT1 confirm inactive
Cn1c(=O)c(NC2CCCCC2)c2c3c(cccc31)C(=O)c1ccccc1-2	PRMT1 inh 77 | PRMT1 confirm 41
O=C(CSC(=O)c1ccccc1)Nc1ccccc1F	PRMT1 inh 29 | PRMT1 confirm 26
O=C(CSc1nc(O)c(Cc2ccccc2)c(=O)[nH]1)c1ccccc1	PRMT1 inh 47 | PRMT1 confirm 34
COC(=O)c1cccc(-n2c(CCC(=O)O)ccc2-c2cccs2)c1	PRMT1 inh 40 | PRMT1 confirm inactive
Oc1ccc(CNc2ccccc2Br)c2cccnc12	PRMT1 inh 32.4 | PRMT1 confirm inactive
O=C1OC(NC(=O)c2ccccc2)C(n2cc(CO)nn2)=C1Cl (stereo not given)	PRMT1 inh 65 | PRMT1 confirm 67
CCOC(=O)c1sc2cc([N+](=O)[O-])cc(SCCO)c2c1N	none
CCCCC(=O)NC(=S)Nc1ccccc1C(=O)Nc1ccccc1	none
O=C(/C=C1\C(=O)Nc2ccccc21)/C=C1\C(=O)Nc2ccccc21	SIAE primary 19, PRMT1 inh 53 | PRMT1 confirm 74
O=C(NCCO)[C@H](Cc1ccccc1)NC1(C(=O)NCCN2CCOCC2)CCCCC1	none
O=C(O)CCCC(=O)Nc1ccc(OCc2nc3ccccc3s2)cc1	PRMT1 inh 26 | PRMT1 confirm inactive
COC(=O)[C@]12C[C@H](CC(=O)NCC3CCCCC3)C(=O)N(Cc3ccc(Cl)cc3Cl)C1=C[C@H](C1CCCC1)O[C@@H]2C	none
NS(=O)(=O)c1ccc(CCNC(=O)c2ccc[nH]c2=S)cc1	PRMT1 inh 38.6 | PRMT1 confirm inactive
NC(=O)C1CCN(C2CC(=O)N(Cc3ccc(N4CCCC4=O)cc3)C2=O)CC1 (stereo not given)	PRMT1 inh 58 | PRMT1 confirm inactive
O=S(=O)(NCc1ccc2c(c1)OCO2)c1cccc(F)c1	none
O=C1NC(=O)C2(N1)C(=O)c1cccc3cccc2c13 (stereo not given)	PRMT1 inh 139 | PRMT1 confirm 72
COc1cc(CNc2ccc3[nH]c(=O)[nH]c3c2)ccc1OCc1ccccc1C	none
CCOC(=O)[C@@]12CN(C(=O)OC(C)(C)C)CC=C1N(Cc1ccc(OC)cc1)C(=O)[C@H]2CC(=O)N1CCC(c2ccccc2)CC1	none
O=c1ccc2cc3c4c(c2o1)CCCN4CCC3	PRMT1 inh 72 | PRMT1 confirm 67
CCn1c(COc2ccc(C)cc2)nnc1SCC(=O)Nc1ccc(Oc2ccccc2)cc1	none
Cc1ccccc1-n1c(SCc2c(C)noc2C)nnc1-c1cccnc1	PRMT1 inh 28 | PRMT1 confirm inactive
CC(C)(C)Sc1ccc(N)nc1	PRMT1 inh 36 | PRMT1 confirm inactive
CCCn1c(CCC(=O)O)ccc1-c1cccs1	none
COc1ccc(OC)c(-n2c(=S)[nH]c3c(sc(=S)n3-c3ccccc3C)c2=O)c1	PRMT1 inh 48 | PRMT1 confirm inactive
Cc1sc2c3ccsc3ccc2[n+]1C	PRMT1 inh 67 | PRMT1 confirm 59
CCC(=S)/C=C1\Sc2ccccc2N1CCCS(=O)(=O)O	PRMT1 inh 34 | PRMT1 confirm inactive
Cc1ccc(OC2CCN(C(=O)[C@H]3O[C@@H](n4cnc5c(N)ncnc54)[C@H](O)[C@@H]3O)CC2)cc1	none
Cc1ccc2c(c1)[C@H]1[C@H](CO2)[C@H](c2ccccc2)[C@]2(C)C(=O)N(Cc3ccc(F)cc3)CC(=O)N12	PRMT1 inh 38 | PRMT1 confirm inactive
Oc1ccc(N2CCN(c3ncnc4sc(-c5ccccc5)cc34)CC2)cc1	PRMT1 inh 32.4 | PRMT1 confirm inactive
COc1ccc(OC)c(NC(=O)O[C@@H]2CC[C@@]34CCCN3C(=O)CCC[C@H]4C2)c1	none
CC(=O)Nc1nc(=O)c2ccccc2s1	PRMT1 inh 44 | PRMT1 confirm 33
COc1ccc(-n2c(SCC(=O)Nc3ccc(Cl)cc3)nc(O)c(Cc3ccccc3)c2=O)cc1	PRMT1 inh 34 | PRMT1 confirm 32
COc1cccc(-n2c(-c3ccc4[nH]c(C)c(C)c4c3)n[nH]c2=S)c1	PRMT1 inh 26 | PRMT1 confirm inactive
